Source: PubChem BioAssay
The list is not random: actives were taken first. Their share in the collection is about 11%.
RORa activator: RORA (human) activation | CHO-K1 Gal4-RORA LBD luciferase reporter, luminescence; percent increase over mock-subtracted basal signal | P35398 | activation, % at 10 µM | hit rate 1.5% among 65,000;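 active = activation above the mean of all tested compounds plus 3 SD, cut at about 49% in these data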;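 also: 0% = DMSO-treated RORA cells and 100% = added signal equal to DMSO minus mock-transfected cells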
Target sequence (P35398 whole entry, looked up, the tested form may be a part): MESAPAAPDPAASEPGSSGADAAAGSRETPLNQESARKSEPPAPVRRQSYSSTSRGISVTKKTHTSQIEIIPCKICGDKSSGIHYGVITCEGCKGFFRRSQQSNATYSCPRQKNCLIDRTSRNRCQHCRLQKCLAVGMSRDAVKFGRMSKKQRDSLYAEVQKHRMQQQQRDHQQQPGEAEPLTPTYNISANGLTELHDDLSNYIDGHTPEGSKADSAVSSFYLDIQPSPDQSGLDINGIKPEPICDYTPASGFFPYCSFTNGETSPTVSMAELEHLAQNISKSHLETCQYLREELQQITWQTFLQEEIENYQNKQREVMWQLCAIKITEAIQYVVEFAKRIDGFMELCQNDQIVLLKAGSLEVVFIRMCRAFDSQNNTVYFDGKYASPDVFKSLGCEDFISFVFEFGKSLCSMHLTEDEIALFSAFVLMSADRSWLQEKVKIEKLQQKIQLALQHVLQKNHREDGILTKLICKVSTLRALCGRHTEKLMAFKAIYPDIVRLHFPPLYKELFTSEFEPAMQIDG
SF-1 act: activates the human nuclear receptor SF-1. hit rate 1.9% among 65,000. activation, % at 10 µM. AID 522. CHO-K1 Gal4-SF-1 LBD luciferase reporter; % increase over DMSO SF-1-specific signal;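 active = activation above the mean activation of all tested compounds plus 3 SD, cut at about 50% in these data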
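Material: Gal4–SF-1 LBD one-hybrid luciferase reporter in CHO-K1 cells | Amount: 4,000 cells per well | Compound dosing: 10 µM single point, 1% DMSO | Schedule: 20 h compound treatment, 37 °C | Measured by: SteadyLite luciferase luminescence | Evaluation: Percent activation versus DMSO | Control set: DMSO-treated SF-1-transfected cells as negative, DMSO-treated mock-transfected cells lacking SF-1 as background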
D1 allo mod: D1 dopamine receptor (human) allosteric modulation | P21728 | AID 641 | hit rate 5.9% among 58,000 | HEK293 D1, CRE-luciferase, dopamine EC30 potentiation; actives deviate in either direction | B-score at 10 µM;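 active = luminescence count or its row- and column-corrected plate score outside the 99.7% band of the plate's sample wells, on either side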
M1 ag: activates the M1 muscarinic receptor; CHO-M1 cells, Fluo-4 calcium fluorescence, agonist mode; active compounds read high; B-score at 10 µM; hit rate 3% among 64,000;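 active = fluorescence rise, raw or as B-score row- and column-corrected plate score, outside the 99.7% band of its plate's samples, either direction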
Htt clearance: mutant huntingtin protein clearance | inhibition, % at 1.5 µM | hit rate 0.42% among 47,000 | AID 853 | HeLa Exon1htt(103Q)mCFP, aggregate imaging; zero = plate's median compound well;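 active = inhibition of aggregate fluorescence above about 70%, also judged a hit by eye on the cell image, limit read from the data, passing the limit was not always enough; inconclusive = no rule stated for this call; inactive = not judged a hit on image review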;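 also: cells exposed to compound for three days before fixation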
M1 antagonist: antagonists of rat M1 muscarinic receptor; P08482; CHO-M1 cells, Fluo-4 calcium, ACh EC80 antagonist mode; active compounds read low; B-score at 10 µM; hit rate 3.4% among 64,000; AID 628;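 active = calcium fluorescence response, raw or row-and-column corrected B-score, differing from the plate sample mean either way at a set confidence level, mostly lower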
The depositor's hits bear a star; ? = inconclusive; / = no result shown.

SMILES | RORa activator | SF-1 act | D1 allo mod | M1 ag | Htt clearance | M1 antagonist
CCOC(=O)c1sc2nccc(N(C)C)c2c1N=CNOC | / | / | / | / | 73* | /
Cc1ccc(-n2nnc3ccccc3c2=O)cc1C | 28 | 54* | -0.022 | 0.0056 | / | -0.67
Cc1ccc(C2C3CSCC=C3C(C#N)=C(N)C2(C#N)C#N)cc1 (centres undefined) | -10 | -26 | 0.65 | 0.53 | / | -0.29
COc1ccccc1OCc1nc2ccccc2[nH]1 | 54* | 53* | / | 1 | -32 | -0.57
CC(C)(C)n1ncc2c(=O)n(CC(=O)NCc3ccccc3)cnc21 | 56* | 78* | -5.4* | 0.86 | / | 0.97
CCc1nnc(NC(=O)Cn2nc(-c3ccccc3OC)ccc2=O)s1 | 4 | -1 | -0.8 | -0.5 | -138 | 0.084
CCOC(=O)c1[nH]c2ccc(OC)cc2c1C | 28 | 59* | / | 0.21 | 6 | -0.35
Nc1c(N2CCOCC2)cc(Cl)c2nonc12 | 17 | 9 | -4.8* | 0.42 | / | 0.65
Cc1cc(C)n(S(=O)(=O)c2cccc(Cl)c2Cl)n1 | -6 | -27 | 0.11 | 0.0031 | / | -0.87
CC(NC(=O)c1ccc(-c2cc(C(F)(F)F)ccc2Cl)o1)c1ccccc1 (centres undefined) | / | / | / | / | 7 | /
O=C(CSc1cn(Cc2ccccc2)c2ccccc12)Nc1nccs1 | 76* | 84* | -1.5 | 0.18 | ? | -0.2
CC(C)Cn1c2nc3ccccc3nc2c2c(=O)n(CCN3CCOCC3)cnc21 | 15 | 2 | 4.8* | -1.1 | / | -0.048
Cc1cccc(-n2ncc3c(Nc4ccc(F)cc4)ncnc32)c1 | 64* | 74* | / | 0.85 | / | 0.0012
CC1=C(C#N)C(=O)NC(C)(C)C1 | -8 | 4 | 0.86 | -0.53 | 64 | 0.63
CCC(C)c1ccc(NC(=O)C2CCCN(c3ncccn3)C2)cc1 (centres undefined) | 76* | 72* | -0.44 | 0.47 | -56 | 0.82
COc1ccc2c(c1OC)C(=O)N(c1ccccn1)C2 | 52* | 69* | 1 | -0.014 | / | 0.41
OCCSc1nnc(Nc2ccccc2)s1 | 9 | 15 | -1.5 | -0.33 | / | 0.43
CC1(C)CC(=O)C2=C(C1)OC(N)=C(C#N)C2C1CC=CCC1 (centres undefined) | 16 | -1 | 3.8 | -0.73 | -4 | -0.14
O=C(Nc1cnc2sccn2c1=O)c1ccccc1Cl | 29 | 52* | -0.97 | 0.23 | / | 0.72
Cc1cc(C)c(C#N)c(Sc2nnnn2-c2ccccc2)n1 | / | / | / | / | -43 | /
CCOC(=O)C(C(=O)OCC)c1cc(Br)c2noc3c2c1C(=O)c1ccccc1-3 | -26 | -23 | -1 | 788* | -57 | -0.76
COc1ccccc1N1CCN(CCC(=O)Nc2ccc3c(c2)OCO3)CC1 | / | / | -2.2* | / | / | /
CCCn1nnc(NC(=O)c2cccc(OCC(C)C)c2)n1 | 12 | 4 | / | 0.42 | / | -0.51
Cn1ccnc1SCc1cn2cc(Br)ccc2n1 | -5 | 18 | -4.7* | 0.42 | -2 | -0.21
C/C(N)=C(/C#N)C(=O)CSc1nnc(COc2cc(C)ccc2C)o1 | / | / | / | / | 64 | /
SMILES | RORa activator | SF-1 act | D1 allo mod | M1 ag | Htt clearance | M1 antagonist
CC(=O)N1CCC(N(C(=O)Nc2c(F)cccc2F)C(C)C)CC1 | / | / | / | / | -117 | /
c1ccc2c(c1)[nH]c1c(N3CCN(C4CCCCC4)CC3)ncnc12 | 8 | 5 | / | -0.43 | -31 | -2.2
Cc1ccc(S(=O)(=O)N2CCC(C(=O)OCC(=O)N3CCc4ccccc43)CC2)cc1 | 19 | -13 | -0.033 | 0.36 | / | 0.23
COc1ccc(OC)c(C(c2nnnn2C2CCCC2)N2CCc3ccccc3C2)c1 (centres undefined) | -9 | -8 | -0.96 | 4.3 | 73* | 0.89
O=C(Nc1nc2ccccc2[nH]1)c1ccc(F)cc1 | -54 | -44 | -6.4* | 0.038 | -35 | -0.019
O=C1Cc2ccccc2C(=O)N1Cc1ccccc1 | / | / | / | / | 37 | /
Cn1c(=O)c2c(nc(SCC(=O)NCc3ccc4c(c3)OCO4)n2Cc2ccc(Cl)cc2)n(C)c1=O | / | / | / | / | 81* | /
O=C(Nc1ccccc1C(=O)NCc1ccccc1)c1ccco1 | -4 | 8 | 1.6 | 1.3 | -40 | -0.29
Nc1cc(N)nc(SCc2ccccc2)n1 | 21 | 54* | / | -1.2 | -93 | 0.8
O=C(N=C1SCC(=O)N1c1ccccc1Cl)c1ccco1 | 62* | 55* | -1.8 | -0.76 | -11 | 0.13
Cc1c(NC(=O)C2CCCNC2=O)c(=O)n(-c2ccccc2)n1C (centres undefined) | 2 | -16 | 0.0035 | 0.41 | 0 | 0.69*
CC12CCC(=O)N1c1ccccc1C(=O)N2c1ccccc1 (centres undefined) | 6 | 10 | -0.57 | 1.1 | / | 2.3*
Fc1cc(F)c2nc(N3CCCCC3)sc2c1 | 32 | 65* | / | 1.5 | / | -0.37
CCNc1nc2c(c(=O)[nH]c(=O)n2C)n1CC(C)C | -2 | -21 | 1.8 | 0.28 | / | -0.6
COc1cc(-c2nc3ccccn3c2NCC2CCCO2)ccc1O (centres undefined) | 16 | 19 | -2.2 | 3.3* | -45 | -1.1
Cc1c(N=Cc2c(O)n(Cc3ccco3)c(=O)c3ccccc23)c(=O)n(-c2ccccc2)n1C | 6 | 15 | 0.74 | -0.027 | -20 | -2.8*
COc1ccc(C(=O)N2CCN(C3CCC(c4ccccc4)CC3)CC2)cc1OC (centres undefined) | -2 | -5 | -5.1* | -0.47 | -11 | -0.097
COc1cccc(CNC(=O)Nc2cccs2)c1 | 18 | 19 | -3.4* | / | / | /
COc1ccc(S(=O)(=O)c2ccc(OC)c(OC)c2)cc1OC | -4 | 7 | -0.081 | -0.11 | / | 0.83
CCN(CC)CCCN1C(=O)c2oc3ccccc3c(=O)c2C1c1cccnc1 (centres undefined) | 1 | -15 | -0.05 | 0.087 | / | 0.46
O=C(CSc1ncnc2c1oc1ccccc12)Nc1ccc2c(c1)OCCO2 | 5 | -7 | 0.81 | -0.34 | 73* | 0.37
Cc1cccc(-n2ncc3c(NC(C)C)ncnc32)c1 | 33 | 28 | -3.6* | -0.015 | / | -1.3
c1ccc(Cc2nnc(-c3ccccc3)o2)cc1 | 50* | 45 | -0.21 | 0 | / | 0.73
CCOC(=O)CSc1cc(C)nc(NC(C)=O)n1 | -16 | 11 | 0.11 | 0.34 | / | 0.066
COc1ccccc1-c1ccc(NC2CCCCC2)nn1 | 27 | 80* | -0.91 | -0.22 | / | 0.37
CCOCCn1c(SCC(=O)OCc2ccccc2)nc2c1c(=O)[nH]c(=O)n2C | -4 | -5 | -0.4 | -0.66 | / | 0.56
Cc1cc(NCCCn2ccnc2)n2ncc(-c3ccccc3)c2n1 | -42 | -39 | -6.4* | -0.043 | 10 | -0.4
NC(=O)CSc1nnc(-c2ccc(S(=O)(=O)N3CCOCC3)cc2)n1Cc1ccccc1 | -14 | -4 | / | -0.91 | 27 | 2.3*
Nc1ccc(C(=O)OCc2nc3ccccc3[nH]2)cc1 | -12 | 21 | -0.13 | -0.73 | -3 | 0.069
